Tests used:
Leukotriene B4 receptor = Leukotriene B4 receptor (Homo sapiens, UniProt Q9NPC1+Q15722); experiment: Inhibition of binding of [3H]LTB4 (1 nM) to intact human polymorphonuclear leukocytes (PMNs)
How it was run: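 Intact donor PMNs (10^6 cells) in Ca2+/Mg2+-free HBSS with 5 mM HEPES, incubated 20 min at 4 °C with 1 nM [3H]LTB4 (7.4 TBq/mmol), with or without competitors at various concentrations. Bound label measured by filtration. […] Screening at 10 μM.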

Homo sapiens = species: Homo sapiens; experiment: (§1) Inhibition of LTB4 induced chemotaxis of isolated human PMNs; format: functional
How it was run: (§2)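 Human PMNs from healthy donors' heparinized blood, isolated by dextran sedimentation, Ficoll and hypotonic lysis. Cells labeled with 51Cr (1 μCi/10^6 cells, 1 h, 37 °C), resuspended at 10^7 cells/mL in Hank's buffer with 1% BSA. LTB4 plus competitors in lower Boyden–Keller chamber, two 3 μm cellulose nitrate filters, 150 min at 37 °C, 5% CO2. Lower-filter radioactivity counted, expressed as percent of control. pKB from n experiments.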

[1] = as §1; format: functional; how it was run: as §2

IC50 (Leukotriene B4 receptor) | SMILES | pKB (Homo sapiens) | pKB [1]
4 µM | CCCCCCCCC(O)/C=C/[C@H]1CCC[C@](O)(CC(=O)[O-])C1.[Na+] (stereo in doubt; 4c) | – | –
2.6 µM | O=C([O-])C[C@@H]1CCC[C@H](CCC(O)CCCCc2ccccc2)C1.[Na+] (some centres undefined) | – | –
0.9 µM | CCCCCCCCC(O)/C=C/[C@H]1CCC[C@@](O)(CC(=O)[O-])C1.[Na+] (stereo in doubt; 4b) | 6.42 | –
> 10 µM | O=C([O-])/C=C1/CCC[C@H](/C=C/C(O)CCCCc2ccccc2)C1.[Na+] (stereo in doubt; 10a) | – | –
> 10 µM | O=C([O-])C[C@]1(O)CCC[C@H](/C=C/C(O)(CCCCc2ccccc2)CC(=O)O)C1.[Na+] (some centres undefined) | – | –
> 10 µM | O=C([O-])C[C@]1(O)CCC[C@H](/C=C/C(O)CCCCc2ccccc2)C1.[Na+] (stereo in doubt; 3a) | – | –
2 µM | CN(C)C(=O)C[C@]1(O)CCC[C@H](/C=C/C(F)CCCCc2ccccc2)C1 (stereo in doubt; 16 a) | – | –
> 10 µM | CCCCCC(O)/C=C/[C@H]1CCC[C@@](O)(CC(=O)[O-])C1.[Na+] (stereo in doubt; 2a) | – | –
10 µM | CCCCCC(O)/C=C/[C@H]1CCC[C@](O)(CC(=O)[O-])C1.[Na+] (stereo in doubt; 2d) | 5.25 | –
1.3 µM | O=C([O-])/C=C1\CCC[C@H](/C=C\C(O)CCCCc2ccccc2)C1.[Na+] (some centres undefined) | – | –
0.8 µM | O=C([O-])C[C@]1(O)CCC[C@H](/C=C/C(O)CCCCc2ccccc2)C1.[Na+] (stereo in doubt; 3b) | – | 6.57
> 10 µM | O=C([O-])/C=C1/CCC[C@H](/C=C/C(O)CCCCc2ccccc2)C1.[Na+] (stereo in doubt; form 1) | – | –
2.5 µM | CCCCCCCCC(O)/C=C/[C@H]1CCC[C@](O)(CC(=O)[O-])C1.[Na+] (stereo in doubt; 4d) | – | –
1.5 µM | O=C([O-])C[C@@]1(O)CCC[C@H](/C=C/C(O)CCCCc2ccccc2)C1.[Na+] (stereo in doubt; 3d) | – | 6.31
4.5 µM | CN(C)C(=O)C[C@]1(O)CCC[C@H](/C=C/C(C)(O)CCCCc2ccccc2)C1 (stereo in doubt; form 1) | – | –
> 10 µM | CCCCCC(O)/C=C/[C@H]1CCC[C@](O)(CC(=O)[O-])C1.[Na+] (stereo in doubt; 2c) | – | –
0.08 µM | CN(C)OC(=O)C[C@@]1(O)CCC[C@H](/C=C/C(O)CCCCc2ccccc2)C1 (some centres undefined) | – | 6.91
> 10 µM | O=C([O-])C[C@]1(O)CCC[C@H](/C=C/C(=O)CCCCc2ccccc2)C1.[Na+] | – | –
7 µM | CN(C)C(=O)C[C@]1(O)CCC[C@H](/C=C/C(C)(O)CCCCc2ccccc2)C1 (stereo in doubt; 15b) | – | –
> 10 µM | CC(=O)OC(/C=C/[C@H]1CCC/C(=C/C(=O)N(C)C)C1)CCCCc1ccccc1 (some centres undefined) | – | –
> 10 µM | CCCCCCCCC(O)/C=C/[C@H]1CCC[C@@](O)(CC(=O)[O-])C1.[Na+] (stereo in doubt; 4a) | – | –
0.5 µM | O=C([O-])/C=C1/CCC[C@H](/C=C/C(O)CCCCc2ccccc2)C1.[Na+] (stereo in doubt; form 2) | – | –
6.5 µM | CN(C)C(=O)C[C@]1(O)CCC[C@H](/C=C/C(F)CCCCc2ccccc2)C1 (stereo in doubt; 16b) | – | –
8 µM | CCCCCC(O)/C=C/[C@H]1CCC[C@@](O)(CC(=O)[O-])C1.[Na+] (stereo in doubt; 2b) | – | 5.1
1 µM | CN(C)OC(=O)/C=C1/CCC[C@@H](/C=C/C(O)CCCCc2ccccc2)C1 (some centres undefined) | – | –
> 10 µM | CN(C)C(=O)C[C@]1(O)CCC[C@H](/C=C/C(C)(O)CCCCc2ccccc2)C1 (stereo in doubt; form 2) | – | –
> 10 µM | O=C([O-])C[C@@]1(O)CCC[C@H](/C=C/C(O)CCCCc2ccccc2)C1.[Na+] (stereo in doubt; 3c) | – | –
7 µM | CN(C)OC(=O)/C=C1/CCC[C@H](/C=C/C(O)CCCCc2ccccc2)C1 (some centres undefined) | – | –
> 10 µM | CN(C)OC(=O)C[C@]1(O)CCC[C@H](/C=C/C(O)CCCCc2ccccc2)C1 (some centres undefined) | – | –
5.3 µM | O=C([O-])C[C@]1(O)CCC[C@H](CCC(O)CCCCc2ccccc2)C1.[Na+] (some centres undefined) | – | –

SMILES | IC50 (Leukotriene B4 receptor) | pKB (Homo sapiens) | pKB [1]
CN(C)C(=O)C[C@]1(O)CCC[C@H](/C=C/[C@@H](O)CCCCc2ccccc2)C1 | 0.04 µM | – | 7.5
CN(C)C(=O)C[C@]1(O)CCC[C@H](/C=C/[C@H](O)CCCCc2ccccc2)C1 | > 10 µM | – | –

— ChEMBL document CHEMBL1132545, “Synthesis and structure-activity relationships of new 1, 3-disubstituted cyclohexanes as structurally rigid leukotriene B(4) receptor antagonists” (J Med Chem, 1999)
